OX1R antag-1: blocks the human orexin 1 receptor | CHO/OX1R cells, Fluo-8 calcium fluorescence, orexin A | O43613 | AID 434989 | inhibition, % at 5 µM | 330,000 tested, 0.43% active;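 active = inhibition above its plate's threshold, mean inhibition of all tested compounds on the plate plus 3 SD, cut at about 37% in these data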;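 also: 0% = orexin A challenge wells and 100% = SB-334867-A antagonist wells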
Target sequence (O43613 whole entry, looked up): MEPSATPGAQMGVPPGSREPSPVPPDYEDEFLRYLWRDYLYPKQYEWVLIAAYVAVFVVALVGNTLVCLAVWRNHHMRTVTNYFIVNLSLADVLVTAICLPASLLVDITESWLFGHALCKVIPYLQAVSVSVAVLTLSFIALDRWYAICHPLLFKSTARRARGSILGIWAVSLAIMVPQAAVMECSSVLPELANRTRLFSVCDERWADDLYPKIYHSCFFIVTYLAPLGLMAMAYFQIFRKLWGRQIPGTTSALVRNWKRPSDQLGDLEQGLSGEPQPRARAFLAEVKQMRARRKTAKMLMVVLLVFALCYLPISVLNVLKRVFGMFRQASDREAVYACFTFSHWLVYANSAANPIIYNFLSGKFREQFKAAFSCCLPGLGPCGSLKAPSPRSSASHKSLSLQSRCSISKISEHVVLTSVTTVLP
CHO parental Ca: counter-screen for OX1R antagonists: effect in parental CHO cells. parental CHO-K1, ATP-induced calcium, Fluo-8 fluorescence. AID 463079. inhibition, % at 5.6 µM. 330,000 tested, 0.63% active;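 active = inhibition above that plate's mean sample inhibition plus 3 SD, cut at about 26% in these data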;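 also: 0% = ATP-challenged DMSO wells and 100% = DMSO wells without ATP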
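Material: parental CHO cells / Compound: single nominal dose of 5.6 µM per compound / Signal: Fluo-8 fluorescence / Replicates: singlicate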
GPR7 antagonist: blocks human GPR7 receptor signaling; GPR7-expressing cells, fluorescence antagonist assay; inhibition, % at 4.4 µM; 290,000 tested, 1.1% active; in the data active = inhibition above about 16%, passing the limit was not always enough;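 also: cells stimulated with the agonist NPW; 0% = agonist with vehicle and 100% = vehicle without agonist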
GalR3 antag: human GalR3 antagonism; O60755; HEK293 GalR3-CNG cAMP membrane potential fluorescence; galR3 body fused to GalR1 C-terminus; inhibition, % at 3 µM; 360,000 tested, 0.44% active; AID 651719;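 active = inhibition above the screen-wide average plus 3 SD, cut at about 13% in these data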;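 also: forskolin and galanin both at EC90 stimulate the cells; cAMP rise reported by CNG channel membrane potential dye signal; 0% = forskolin plus galanin with DMSO and 100% = forskolin alone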
OX1R antag-2: antagonists of human orexin 1 receptor (OX1R). O43613. OX1R-expressing cells, FRET antagonist read-out. inhibition, % at 6.6 µM. 330,000 tested, 1.8% active. AID 485270; in the data active = inhibition mostly above about 38%, no sharp cut-off; inactive = mostly below about 40%;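 also: 0% = agonist challenge alone and 100% = reference antagonist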
GPR7 antag conf: confirmation of human GPR7 antagonists | shares compounds with GPR7 antagonist | GPR7-expressing cells, calcium fluorescence antagonist mode | inhibition, % at 4.4 µM | 2,400 tested, 52% active | AID 1952; in the data active = inhibition above about 24%;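 also: stimulated with the GPR7 agonist NPW; 0% = agonist plus vehicle and 100% = vehicle alone without agonist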
MCHR1 antagonist: antagonizes human MCHR1, a GPR7 antagonist counter-screen | shares compounds with GPR7 antagonist | MCHR1-expressing cells, fluorescence antagonist assay | 2,400 tested, 62% active | inhibition, % at 4.4 µM; in the data active = inhibition above about 22%;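 also: 0% = vehicle with agonist and 100% = vehicle without agonist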
Starred values were filed as active, the others as inactive; nt = not tested or not shown. Sampled rows, rich in hits. Any-hit rate of the full collection: about 3.1%.

SMILES | OX1R antag-1 | CHO parental Ca | GPR7 antagonist | GalR3 antag | OX1R antag-2 | GPR7 antag conf | MCHR1 antagonist
COc1ccc(C(CNC(=O)c2ccc(S(=O)(=O)Nc3ccc(F)cc3)cc2)N(C)C)cc1 (centres undefined) | -2 | 2 | 54* | -10 | 19 | 51* | 49*
CN(CC(=O)Nc1cccc(S(=O)(=O)N(C)C)c1)Cc1ccccc1 | -17 | -17 | 2 | -4 | 12 | nt | nt
CCCCC(Nc1ncnc2ccccc12)C(=O)O (centres undefined) | -4 | -7 | 23* | 1 | 7 | -6 | -9
O=C(Nc1ccccc1)c1cnc(-c2ccccc2)nc1-c1ccccc1 | 7 | 5 | -17 | -4 | 19 | nt | nt
COC(=O)[C@]12C[C@H](CC(=O)N3CCN(C(=O)c4ccco4)CC3)C(=O)N(CCC3=CCCCC3)C1=C[C@H](COCc1ccccc1)O[C@@H]2C | nt | nt | nt | -4 | nt | nt | nt
O=S(=O)(NCc1cn2ccsc2n1)c1cccs1 | -4 | -9 | 27* | 1 | 13 | -13 | -4
Nc1[nH]c(C(=O)c2ccccc2)c(-c2ccccc2Br)c1C(=O)c1cccs1 | nt | nt | nt | -6 | nt | nt | nt
CCOCCCNC(=S)N1C2CCC1CC(NC(=O)Nc1ccc(C(=O)OCC)cc1)C2 (centres undefined) | -7 | -13 | 26* | 1 | 28 | -7 | 2
CC(C)(C)c1ccc(CC(=O)N2CCC2(C)C(=O)Nc2ccc3[nH]ncc3c2)cc1 (centres undefined) | nt | nt | nt | -4 | nt | nt | nt
CCOC(=O)[C@@H]1[C@H]2COc3ccccc3[C@@H]2N2C(=O)N(c3ccc(C(F)(F)F)cc3)C(=O)[C@@]12C | -19 | -17 | nt | -6 | 3 | nt | nt
CC(C)CNc1ncnc2c1ncn2[C@H]1CN(C2CCCC2)C[C@@H](CO)O1 | nt | nt | nt | -2 | nt | nt | nt
N=c1c(C(=O)NCc2ccc(F)cc2)cc2c(=O)n3ccccc3nc2n1CC1CCCO1 (centres undefined) | -24 | -17 | 22* | -2 | 72* | 26* | 12
O=C(CCN(CCO)Cc1ccccc1)Nc1ccc(Br)cc1 | -15 | -3 | 24* | -8 | 15 | 24* | 7
O=C(CC[C@H]1O[C@@H](n2cnc3c(NC(=O)c4ccccc4)ncnc32)[C@H](O)[C@@H]1O)NCC1CCN(Cc2ccccc2)CC1 | nt | nt | nt | -6 | nt | nt | nt
CN1C(C(=O)N2CCc3ccccc3C2)=CC(c2ccc(F)cc2)=NS1(=O)=O | -17 | -15 | 30* | -12 | 16 | 20 | 25*
CCC(C)NCCOc1ccc(C(C)(C)c2ccccc2)cc1 (centres undefined) | -6 | 3 | 22* | 7 | -7 | 27* | 30*
